Values after ≈ are worked out from the molar mass of the structure shown.
Legend:
Assay type in all cases: functional
[1] = system: Mycolicibacterium smegmatis; experiment: Antimycobacterial activity against Mycobacterium smegmatis ATCC 700084 after 3 days; conditions: ATCC 700084, 72 h
How it was run: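 Middlebrook 7H9 plus ADC broth microdilution MIC, with compounds in DMSO. Colonies were suspended in sterile water to 0.5 McFarland, then diluted 1:1000 in sterile water. Drug-free, sterility and DMSO controls were included. The visual read followed 3 days of static aerobic incubation at 37 °C in darkness.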

[2] = system: Staphylococcus aureus; experiment: Antimicrobial activity against methicillin-resistant Staphylococcus aureus 3202 after 24 hrs by broth microdilution method; conditions: Staphylococcus aureus, 3202, 24 h
How it was run: (§1)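 Colonies grown on nutrient agar with 5% ovine blood were suspended in PBS (pH 7.2–7.3), adjusted to 0.5 McFarland, and diluted 1:20 in Mueller–Hinton broth. Compounds were dissolved in DMSO (final ≤2.5%) and tested by NCCLS-modified broth microdilution with drug-free, sterility and broth+DMSO controls.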

[3] = system: Clostridium perfringens; experiment: Antimicrobial activity against Clostridium perfringens CNCTC 5770 after 24 hrs by broth microdilution method; conditions: CNCTC 5770, 24 h
How it was run: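 Colonies grown on blood agar (nutrient agar, 5% ovine blood) were suspended in PBS pH 7.2–7.3, set to 0.5 McFarland, and diluted 1:20 in MH broth for the final inoculum. Compounds were in DMSO (≤2.5% final), tested by NCCLS-modified microdilution with drug-free, sterility and DMSO controls.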

[4] = system: Pasteurella multocida; experiment: Antimicrobial activity against Pasteurella multocida clinical isolate after 24 hrs by broth microdilution method
How it was run: (§2)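 Broth microdilution MIC in Mueller–Hinton broth, per modified NCCLS guidelines. Strains were grown on nutrient agar with 5% ovine blood. Colonies were suspended in PBS (pH 7.2–7.3), adjusted to 0.5 McFarland, then diluted 1:20 in MH broth. Compounds were in DMSO, ≤2.5% final. Drug-free, sterility and DMSO controls were included.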

[5] = system: Staphylococcus aureus; experiment: Antimicrobial activity against methicillin-resistant Staphylococcus aureus 630 after 24 hrs by broth microdilution method; conditions: Staphylococcus aureus, 630, 24 h; how it was run: as §1
[6] = system: Bacillus cereus; experiment: Antimicrobial activity against Bacillus cereus ATCC 14579 after 24 hrs by broth microdilution method; conditions: ATCC 14579, 24 h; how it was run: as §2
[7] = system: Staphylococcus aureus; experiment: Antimicrobial activity against methicillin-resistant Staphylococcus aureus 63718 after 24 hrs by broth microdilution method; conditions: Staphylococcus aureus, 63718, 24 h; how it was run: as §1
[8] = system: Mycobacterium marinum; experiment: Antimycobacterial activity against Mycobacterium marinum CAMP 5644 after 21 days; conditions: CAMP 5644, 504 h
How it was run: (§3)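 MIC by broth microdilution in Middlebrook 7H9 with ADC enrichment. Compounds were dissolved in DMSO. Inoculum: colonies in sterile water adjusted to 0.5 McFarland, then diluted 1:1000 in sterile water. Drug-free, sterility and medium+DMSO controls were included. Wells were read visually after static incubation in the dark.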

[9] = system: Staphylococcus aureus; experiment: Antimicrobial activity against Staphylococcus aureus ATCC 29213 after 24 hrs by broth microdilution method; conditions: ATCC 29213, 24 h; how it was run: as §2
[10] = system: Mycobacterium kansasii; experiment: Antimycobacterial activity against Mycobacterium kansasii DSM 44162 after 7 days; conditions: DSM 44162, 168 h; how it was run: as §3

SMILES | MIC [1] [µM] | MIC [2] [µM] | MIC [3] [µM] | MIC [4] [µM] | MIC [5] [µM] | MIC [6] [µM] | MIC [7] [µM] | MIC [8] [µM] | MIC [9] [µM] | MIC [10] [µM]
O=C(N[C@@H](Cc1ccccc1)C(=O)Nc1ccc(Cl)c(Cl)c1)c1ccc(Cl)cc1O | 69 (≈ 32 µg/mL) | 1.07 (≈ 0.496 µg/mL) | 34.5 (≈ 16 µg/mL) | > 552 | 2.15 (≈ 0.997 µg/mL) | 1.07 (≈ 0.496 µg/mL) | 2.15 (≈ 0.997 µg/mL) | 138 (≈ 64 µg/mL) | 1.07 (≈ 0.496 µg/mL) | 34.5 (≈ 16 µg/mL)
Cc1ccc(NC(=O)c2cc(Cl)ccc2O)cc1 | > 978 | > 978 | > 978 | 1.91 (≈ 0.5 µg/mL) | > 978 | 30.6 (≈ 8 µg/mL) | > 978 | 61.1 (≈ 16 µg/mL) | > 978 | 30.6 (≈ 8 µg/mL)
Cc1ccc(NC(=O)[C@H](Cc2ccccc2)NC(=O)c2cc(Cl)ccc2O)cc1 | – | > 626 | > 626 | > 626 | > 626 | > 626 | > 626 | – | > 626 | –
CC(C)[C@H](NC(=O)OCc1ccccc1)C(=O)Oc1ccc(Cl)cc1C(=O)Nc1ccccc1 | – | – | – | > 517 | – | > 517 | – | – | > 517 | –
Cc1ccc(NC(=O)c2cc(Cl)ccc2OC(=O)[C@H](C)NC(=O)OCc2ccccc2)cc1 | > 548 | – | – | 2.14 (≈ 0.999 µg/mL) | – | 7.13 (≈ 3.33 µg/mL) | – | 68.5 (≈ 32 µg/mL) | 34.3 (≈ 16 µg/mL) | 17.1 (≈ 8 µg/mL)
Cc1ccc(NC(=O)c2cc(Cl)ccc2OC(=O)[C@@H](NC(=O)OCc2ccccc2)C(C)C)cc1 | 259 (≈ 128 µg/mL) | – | – | 4.04 (≈ 2 µg/mL) | – | 32.3 (≈ 16 µg/mL) | – | 259 (≈ 128 µg/mL) | 32.3 (≈ 16 µg/mL) | 129 (≈ 63.9 µg/mL)
Cc1ccc(NC(=O)c2cc(Cl)ccc2OC(=O)[C@H](Cc2ccccc2)NC(=O)OCc2ccccc2)cc1 | 236 (≈ 128 µg/mL) | – | – | 7.36 (≈ 4 µg/mL) | – | 29.5 (≈ 16 µg/mL) | – | 118 (≈ 64.1 µg/mL) | – | 58.9 (≈ 32 µg/mL)
Cc1ccc(NC(=O)[C@@H](NC(=O)c2cc(Cl)ccc2O)C(C)C)cc1 | > 709 | 88.7 (≈ 32 µg/mL) | 88.7 (≈ 32 µg/mL) | 88.7 (≈ 32 µg/mL) | > 709 | 22.2 (≈ 8 µg/mL) | > 709 | 355 (≈ 128 µg/mL) | 88.7 (≈ 32 µg/mL) | 88.7 (≈ 32 µg/mL)
CC(C)[C@H](NC(=O)OCc1ccccc1)C(=O)Oc1ccc(Cl)cc1C(=O)Nc1ccc(Br)cc1 | 57.2 (≈ 32 µg/mL) | 1.78 (≈ 0.997 µg/mL) | 3.57 (≈ 2 µg/mL) | 0.89 (≈ 0.498 µg/mL) | 1.78 (≈ 0.997 µg/mL) | 1.78 (≈ 0.997 µg/mL) | 3.57 (≈ 2 µg/mL) | 14.3 (≈ 8 µg/mL) | 3.57 (≈ 2 µg/mL) | 14.3 (≈ 8 µg/mL)
O=C(N[C@@H](Cc1ccccc1)C(=O)Oc1ccc(Cl)cc1C(=O)Nc1ccc(Cl)c(Cl)c1)OCc1ccccc1 | 26.8 (≈ 16 µg/mL) | 0.2 (≈ 0.12 µg/mL) | 1.67 (≈ 0.998 µg/mL) | 0.83 (≈ 0.496 µg/mL) | 0.2 (≈ 0.12 µg/mL) | 0.41 (≈ 0.245 µg/mL) | 0.2 (≈ 0.12 µg/mL) | 26.8 (≈ 16 µg/mL) | 1.67 (≈ 0.998 µg/mL) | 13.4 (≈ 8 µg/mL)
CC1(C)S[C@@H]2[C@H](NC(=O)[C@H](N)c3ccccc3)C(=O)N2[C@H]1C(=O)O [AMPICILLIN] | – | > 45.8 | < 0.72 | 1.43 (≈ 0.5 µg/mL) | > 45.8 | > 45.8 | > 45.8 | – | 5.72 (≈ 2 µg/mL) | –
O=C(O)c1cn(C2CC2)c2cc(N3CCNCC3)c(F)cc2c1=O [CIPROFLOXACIN] | – | > 48.3 | – | – | > 48.3 | – | > 48.3 | – | > 48.3 | –
NNC(=O)c1ccncc1 [ISONIAZID] | 117 (≈ 16 µg/mL) | – | – | – | – | – | – | 467 (≈ 64 µg/mL) | – | –

Source: ChEMBL document CHEMBL2434928, “New derivatives of salicylamides: Preparation and antimicrobial activity against various bacterial species” (2013)
